Screens deposited in PubChem by several laboratories.
STAT1 activator – activators of IFN-gamma induced STAT1 signaling. NIH 3T3 STAT1-luciferase reporter, luminescence; 100% = IFN-gamma alone, no compound. activation (% of control), % at 5.5 µM. 2.6% of 200,000 active;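 active means activation above the screen-wide mean activation plus 3 SD, cut at about 130% in these data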;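 further: raw ratio to IFN-gamma control signal so 100% means no change and 0% no light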
NF-kB expr up – compounds increasing NF-kB expression in human neuronal cells | NF-kB reporter expression; hits give high values | fold change at 12.5 µM | 1.6% of 190,000 active | AID 1239; in the data active means fold change above about 3.3
FLuc inh counter – inhibits firefly luciferase, flagging false hits in luciferase inhibition screens | inhibition, % at 10 µM | ATPLite firefly luciferase biochemical luminescence, 10 min | P08659 | 1.5% of 200,000 active;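 active means inhibition above about 50% when tested at 10 µM, limit read from the data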
Target sequence (P08659 whole entry, looked up): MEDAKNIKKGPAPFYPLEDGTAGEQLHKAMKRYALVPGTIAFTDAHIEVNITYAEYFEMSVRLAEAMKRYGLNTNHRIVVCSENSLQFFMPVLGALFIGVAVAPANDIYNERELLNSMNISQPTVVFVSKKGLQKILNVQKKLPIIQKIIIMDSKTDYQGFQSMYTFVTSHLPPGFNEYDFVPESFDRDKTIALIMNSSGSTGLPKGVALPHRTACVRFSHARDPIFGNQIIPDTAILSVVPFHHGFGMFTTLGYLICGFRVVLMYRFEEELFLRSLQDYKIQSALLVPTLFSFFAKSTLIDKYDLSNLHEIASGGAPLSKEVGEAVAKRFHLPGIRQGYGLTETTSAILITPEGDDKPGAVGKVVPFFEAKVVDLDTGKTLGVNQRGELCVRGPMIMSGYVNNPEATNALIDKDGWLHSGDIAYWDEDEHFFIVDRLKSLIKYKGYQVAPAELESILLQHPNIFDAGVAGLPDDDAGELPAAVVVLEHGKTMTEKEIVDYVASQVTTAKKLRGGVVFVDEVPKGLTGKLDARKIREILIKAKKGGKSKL
APP 5UTR inh – APP translation inhibition. 0.82% of 190,000 active. SH-SY5Y APP 5'UTR-luciferase reporter, luminescence. AID 1285. inhibition, % at 2 µM;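 active means inhibition above a set limit, derived from the sample mean plus 3 SD, cut at about 45% in these data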
APP 5'UTR act – activates APP 5'UTR luciferase reporter | AID 1276 | 1% of 190,000 active | activation, % at 2 µM | SH-SY5Y APP 5'UTR luciferase reporter, luminescence; zero percent = DMSO vehicle wells;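 active means activation above a set limit, based on mean plus 3 SD of controls, cut at about 140% in these data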
FLuc stim CS – firefly luciferase counter-screen for stimulation assays; P08659; ATPlite luciferase biochemical, luminescence, 10 min; 0 = ATP-free wells, 1 = DMSO control; activation factor at 10 µM; 200,000 tested, under 10 active;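 active means luciferase activation factor, scaled between plate controls, of at least 2 with compound at 10 µM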
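Assay system: Luciferase/luciferin detection reagent, cell-free biochemical luciferase assay / Also added: ATP substrate / Schedule: 10 min at ambient temperature / Measured by: luminescence measurement of luciferase light output / Benchmarks: low control with PBS replacing ATP, high control enzyme plus ATP without compound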
* marks the source's active call; other numbers are inactive results. Compounds with a hit are over-represented: about 4.8% of the library has one in this group of screens.

`c1ccc(-c2noc(-c3ccc4c(c3)OCO4)n2)nc1` gave STAT1 activator 49, NF-kB expr up 0.68, FLuc inh counter 94*, APP 5UTR inh 30, APP 5'UTR act -30 and FLuc stim CS 0.1.
Screening CCCCCOc1ccc(OC(=O)c2ccncc2)cc1 returned STAT1 activator 105, NF-kB expr up 3.8*, FLuc inh counter -2, APP 5UTR inh 12, APP 5'UTR act -12 and FLuc stim CS 1.
CN(C)c1oc(-c2ccccc2)nc1C#N was read as STAT1 activator 104, NF-kB expr up 1.2, FLuc inh counter -3, APP 5UTR inh 7, APP 5'UTR act -7 and FLuc stim CS 1.
Cc1ccc(S(=O)(=O)Oc2ccccc2/C=N/N=C(N)N)cc1 was read as STAT1 activator 91, NF-kB expr up 1.4, FLuc inh counter -1, APP 5UTR inh 20, APP 5'UTR act -21 and FLuc stim CS 1.
CN1CCN(C(=S)Nc2cc([N+](=O)[O-])ccc2Cl)CC1 was read as STAT1 activator 103, NF-kB expr up 1.1, FLuc inh counter -5, APP 5UTR inh 0, APP 5'UTR act 0 and FLuc stim CS 1.1.
For CC(=O)Nc1ccc(-c2csc(NCc3ccco3)n2)cc1 the results were STAT1 activator 137*, NF-kB expr up 3.7*, FLuc inh counter 27, APP 5UTR inh -116, APP 5'UTR act 116 and FLuc stim CS 0.7.
Screening CCc1ccccc1NC(=O)CCc1nc(-c2cccs2)no1 returned STAT1 activator 91, NF-kB expr up 1.1, FLuc inh counter -6, APP 5UTR inh 5, APP 5'UTR act -5 and FLuc stim CS 1.1.
Nc1nc2nccc(-c3ccc(Cl)cc3)n2n1 was read as STAT1 activator 121, NF-kB expr up 1.6, FLuc inh counter 51*, APP 5UTR inh 1, APP 5'UTR act -1 and FLuc stim CS 0.5.
For O=c1nc(-c2ccccc2)c2cc(Cl)ccc2[nH]1 the results were STAT1 activator 98, NF-kB expr up 1.1, FLuc inh counter -6, APP 5UTR inh 13, APP 5'UTR act -13 and FLuc stim CS 1.1.
CC1CCC/C(=N\NC(=S)Nc2ccccc2)C1 (configuration not stated) was read as STAT1 activator 106, NF-kB expr up 0.94, FLuc inh counter -3, APP 5UTR inh -126, APP 5'UTR act 126 and FLuc stim CS 1.
`COc1ccc(NC(=O)Nc2cccc(NC(C)=O)c2)c(OC)c1` gave STAT1 activator 96, NF-kB expr up 1.2, FLuc inh counter 0, APP 5UTR inh 1, APP 5'UTR act -1 and FLuc stim CS 1.
For COc1ccc(C(=O)/C=C/N(C)C)cc1 the results were STAT1 activator 107, NF-kB expr up 1.5, FLuc inh counter 8, APP 5UTR inh -6, APP 5'UTR act 6 and FLuc stim CS 0.9.
Screening COc1cccc2cc(-c3nc4ccccc4o3)c(=O)oc12 returned STAT1 activator 119, NF-kB expr up 3, FLuc inh counter 60*, APP 5UTR inh -122, APP 5'UTR act 122 and FLuc stim CS 0.4.
`COCCN=c1scc(C)n1/N=C/C1CC2C=CC1C2` (configuration not stated) gave STAT1 activator 98, NF-kB expr up 1.1, FLuc inh counter -3, APP 5UTR inh 2, APP 5'UTR act -2 and FLuc stim CS 1.
O=C(CS(=O)(=O)c1ccccc1)Nc1ccc(Br)cn1 was read as STAT1 activator 95, NF-kB expr up 1.6, FLuc inh counter 1, APP 5UTR inh -1, APP 5'UTR act 1 and FLuc stim CS 1.
For COc1ccc(-c2[nH]n(-c3ccc([N+](=O)[O-])cc3)c(=O)c2C=NCC2CCCO2)cc1 (configuration not stated) the results were STAT1 activator 96, NF-kB expr up 1.1, FLuc inh counter -10, APP 5UTR inh 5, APP 5'UTR act -5 and FLuc stim CS 1.1.
COc1ccc(C(=O)NCCn2ccc3ccccc32)cc1 was read as STAT1 activator 116, NF-kB expr up 4*, FLuc inh counter 7, APP 5UTR inh -91, APP 5'UTR act 91 and FLuc stim CS 0.9.
